Compounds with a hit are over-represented: about 1.6% of the library has one in this group of screens.
TLR9-MyD88 inh – blocks human TLR9 binding to MyD88 | Q9NR96+Q99836 | CHO BLA complementation TLR9-MyD88, CCF4 FRET ratio | inhibition, % at 4.98 µM | 340,000 compounds, 0.21% hits | AID 504734;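 active = inhibition above the mean over all tested compounds plus 3 SD, cut at about 21% in these data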;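 also: 0% = DMSO only wells and 100% = clavulanate BLA inhibitor control wells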
NOD2 RIPK2 PPI – NOD2-RIPK2 protein interaction inhibition. 360,000 compounds, 0.38% hits. CHO BLA complementation NOD2-RIPK2, CCF4 ratio. inhibition, % at 4.98 µM; in the data active = inhibition above about 21%;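 also: 0% = vehicle only and 100% = reference blocker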
TLR4 MyD88 comp – TLR4-MyD88 interaction inhibition in cells. O00206+Q99836. HeLa CL3-4 TLR4/MyD88 BLA complementation, FRET ratio. inhibition, % at 8.4 µM. 200,000 compounds, 0.18% hits; in the data active = inhibition above about 25%;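 also: 0% = vehicle and 100% = reference inhibitor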
ABHD5 PLIN5 PPI – inhibitors of human ABHD5-perilipin-5 interaction; inhibition, % at 4 µM; Q00G26+Q8WTS1; 360,000 compounds, 0.78% hits; Split G. princeps luciferase complementation, luminescence, 4 h; AID 602281;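 active = inhibition above the mean inhibition across every tested compound plus 3 SD, cut at about 22% in these data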;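 also: 0% = DMSO only wells and the 100% control is not disclosed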
Beta2AR agonist – human beta-2 adrenergic receptor agonism by FAP; P07550; Am2.2-beta2AR cells, FAP receptor internalization, flow cytometry; response, % (no concentration beside the values); 340,000 compounds, 0.43% hits; AID 504454;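 active = response above a set limit, near 3 SD of response in nonfluorescent compounds, cut at about 42% in these data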
Dynein cargo inh – dynein cargo transport inhibition; 3617.4 mouse cells, GR-EGFP nuclear translocation imaging; test concentration mostly 20 µM; stimulated with dexamethasone, 1 µM; hits give low values; z-score, hits read low; 220,000 compounds, 0.47% hits;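 active = plate z-score of nuclear minus cytoplasmic receptor signal below a set negative limit, without overly bright fluorescence or cell loss, cut at about -3.5 in these data, passing the limit was not always enough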;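 also: z-score of nuclear minus cytoplasmic ring GR-EGFP intensity difference per well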
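Buffer or medium: tetracycline-free induction medium containing charcoal-stripped FBS / Reagent: dexamethasone agonist, 1.0 µM final, for 30 min / Technique: automated 10x imaging of fixed Hoechst-stained cells / Times: induction 48 h, compound 1 h, agonist 30 min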
ABHD5 PLIN5 conf – confirmation of human ABHD5-PLIN5 interaction inhibitors; inhibition, % at 4 µM; biochemical ABHD5-PLIN5 interaction, luminescence; shares compounds with ABHD5 PLIN5 PPI; AID 651612; 2,200 compounds, 67% hits; in the data active = inhibition above about 23%;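 also: 0% = DMSO vehicle wells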
HNF4 split-luc – counter-screen for ABHD5-PLIN5 inhibitors: HNF4 split-luciferase. shares compounds with ABHD5 PLIN5 PPI. HNF4 dimerization, luminescence, biochemical. inhibition, % at 4 µM. 2,200 compounds, 77% hits. AID 651674;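 active = mean inhibition across replicate wells exceeding the computed hit threshold, cut at about 13% in these data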;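 also: light from luciferase halves that rejoin when HNF4 fusion proteins dimerize; 0% = DMSO only wells and the 100% control is not given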
Numbers without * were called inactive; . = no result shown.

SMILES	TLR9-MyD88 inh	NOD2 RIPK2 PPI	TLR4 MyD88 comp	ABHD5 PLIN5 PPI	Beta2AR agonist	Dynein cargo inh	ABHD5 PLIN5 conf	HNF4 split-luc
O=C(c1cnc(Cc2c[nH]c3ccccc23)c(I)c1)N1CCCCC1	.	10	.	11	.	.	.	.
Cc1nc([N+](=O)[O-])c(Sc2nc3ccc([N+](=O)[O-])cc3[nH]2)n1Cc1ccccc1	10	7	-8	28*	8	-2.2	45*	38*
CC[C@]1(C(=O)OC)[C@H]2C(=O)N(C)C(=O)[C@H]2[C@H]2CN=C(SCc3ccc(C)cc3)N21	-4	-7	.	6	-4	.	.	.
CCN(CC)CCNC(=O)CSc1c2c(nc3cc(Cl)ccc13)CCCC2	-20	-5	5	33*	8	-3.9*	46*	41*
COc1ccc(CN2[C@@H](CC(C)=O)c3ccc(/C=C/C(C)=O)cc3S2(=O)=O)cc1	-3	1	.	35*	9	.	70*	62*
CN(C(=O)c1ccccc1F)C(c1ccccc1)c1ccccc1	-3	1	.	2	-1	.	.	.
Cc1c(C(=O)O)sc2nc(-c3cccs3)cc(C(F)(F)F)c12	3	-10	.	0	1	.	.	.
Nc1ccccc1SC(CC(=O)c1ccccc1)c1ccccc1 (configuration not stated)	-17	4	.	68*	.	.	0	79*
O=C(CC1Sc2ncnn2C1=O)Nc1ccccc1 (configuration not stated)	4	4	-5	27*	13	0.6	11	47*
Cc1ccc(C(=O)N/N=C/c2cccnc2)cc1Cl	2	-14	.	0	.	.	.	.
CCN(CC)CCCNC(=O)Cn1cnc2sc(C)c(S(=O)(=O)N3CCC(C)CC3)c2c1=O	-6	-9	.	-7	18	.	.	.
C#CCN(C[C@@H]1[C@@H](OC(=O)NCc2ccco2)[C@@H](OC(=O)NCc2ccco2)Cn2c(=O)ccc(=O)n21)S(=O)(=O)c1ccc(C)cc1	10	-4	.	27*	.	.	41*	26*
CCCn1c(=NC(=O)c2ccco2)c(C(=O)OCC)cc2c(=O)n3ccccc3nc21	-16	-13	7	41*	8	-0.64	11	27*
CC(C)SC1=NC(C)(C)C=C(/C=C/c2ccc(Cl)cc2Cl)N1	-3	-6	-6	39*	-2	0.15	25*	31*
O=C1c2ccccc2C(=O)N1c1nccs1	1	-7	.	7	1	.	.	.
COc1cccc(NC(=O)CN(C)S(=O)(=O)/C=C/c2ccccc2)c1	-1	-2	.	-4	2	.	.	.
Cc1ccc(S(=O)(=O)N2C[C@H]3n4c(=O)ccc(=O)n4C[C@H](OC(=O)NCc4ccccc4F)[C@@]3(O)C2)cc1	-1	1	.	25*	.	.	49*	42*
N=c1c(S(=O)(=O)c2ccccc2)cc2c(=O)n3ccccc3nc2n1Cc1ccco1	13	15	4	25*	6	-0.53	11	25*
CCOC(=O)C1=C(C)NC2=C(C(=O)C(C(=O)OCC)C(c3ccco3)C2)C1c1ccccn1 (configuration not stated)	1	-7	-8	42*	-4	-0.097	3	17*
COc1ccc(/C=C2\CCC/C(=C\C=N\N(C)C)C2=O)cc1	2	11	-12	36*	12	-2.7	36*	72*
O=C(C=Cc1cccc(Cl)c1)c1ccccc1	-9	14	.	51*	19	.	97*	94*
CC(=O)c1ccccc1C(=O)N1CCC(CCC(=O)NCc2ccc(F)cc2)CC1	-8	-12	.	4	.	.	.	.
CC(C)c1nnc(NC(=O)CCC(=O)N2CCN(Cc3ccc(F)cc3)CC2)s1	-22	-9	.	7	-5	.	.	.
COc1ccc(OC)c(NC(=O)Nc2nc(C(C)N)cs2)c1 (configuration not stated)	.	7	.	3	.	.	.	.
Cc1ccc(C(C)C)cc1OCC(=O)N1CCN(C(=O)c2ccco2)CC1	0	-3	.	24*	-3	.	3	-2
O=[N+]([O-])c1ccc(NN=CC2CCCCCC2)c([N+](=O)[O-])c1	.	-24	.	-2	.	.	.	.
COc1ccc(-c2nnc(SCC(=O)NC3CCCCC3)n2N)cc1	2	4	.	-1	-2	.	.	.
